Results reported in ChEMBL document CHEMBL3407400, “Design, synthesis and biological evaluations of chirally pure 1,2,3,4-tertrahydroisoquinoline analogs as anti-cancer agents” (Eur J Med Chem, 2015).
pIC50: −log10 of the molar value. The source made the active and inactive calls. No cut-off for these calls is given here.

Tests used:
MCF7 = assay: Anticancer activity against human MCF7 cells after 48 hrs by MTT assay; type: functional, cell-based; details: MCF7, 48 h
How it was run: (§1)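 Cell lines held in DMEM or MEM with 10% FBS and antibiotic-antimycotic at 37 °C, 5% CO2. Cells seeded at 1 × 10⁴ per well in DMEM with 10% FBS and left 24 h. Compounds diluted in medium and added alongside vehicle control for 48 h. MTT (5 mg/mL) added for 4 h, formazan dissolved in DMSO, absorbance read at 570 nm.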

HeLa = assay: Anticancer activity against human HeLa cells after 48 hrs by MTT assay; type: functional, cell-based; how it was run: as §1
A549 = assay: Anticancer activity against human A549 cells after 48 hrs by MTT assay; type: functional, cell-based; details: A549, 48 h; how it was run: as §1
DU-145 [1] = assay: Anticancer activity against human DU145 cells after 48 hrs by MTT assay; type: functional, cell-based; details: DU-145, 48 h; how it was run: as §1
HepG2 = assay: Anticancer activity against human HepG2 cells after 48 hrs by MTT assay; type: functional, cell-based; details: HepG2, 48 h; how it was run: as §1
DU-145 [2] = assay: Cell cycle arrest in human DU145 cells assessed as G2/M phase at 1 uM after 48 hrs by propidium iodide based flow cytometry (reference value: 6.75 %); type: functional
DU-145 [3] = assay: Cell cycle arrest in human DU145 cells assessed as subG1 phase at 1 uM after 48 hrs by propidium iodide based flow cytometry (reference value: 9.36 %); type: functional
DU-145 [4] = assay: Disruption of microtubule network in human DU145 cells at 50 uM after 48 hrs by immunohistochemistry analysis; type: cell-based
DU-145 [5] = assay: Cell cycle arrest in human DU145 cells assessed as S phase at 1 uM after 48 hrs by propidium iodide based flow cytometry (reference value: 1.65 %); type: functional
DU-145 [6] = assay: Cell cycle arrest in human DU145 cells assessed as G0/G1 phase at 1 uM after 48 hrs by propidium iodide based flow cytometry (reference value: 79.15 %); type: functional
DU-145 [7] = assay: Cell cycle arrest in human DU145 cells assessed as G2/M phase at 0.5 uM after 48 hrs by propidium iodide based flow cytometry (reference value: 6.75 %); type: functional
DU-145 [8] = assay: Induction of apoptosis in human DU145 cells assessed as late apoptotic cells at 1 uM after 48 hrs by annexin V FITC/PI dual staining assay (reference value: 2.47 %); type: functional
DU-145 [9] = assay: Induction of apoptosis in human DU145 cells assessed as necrotic cells at 0.5 uM after 48 hrs by annexin V FITC/PI dual staining assay (reference value: 0.31 %); type: functional
DU-145 [10] = assay: Cell cycle arrest in human DU145 cells assessed as subG1 phase at 0.5 uM after 48 hrs by propidium iodide based flow cytometry (reference value: 9.36 %); type: functional
DU-145 [11] = assay: Induction of apoptosis in human DU145 cells assessed as early apoptotic cells at 1 uM after 48 hrs by annexin V FITC/PI dual staining assay (reference value: 0.77 %); type: functional
DU-145 [12] = assay: Induction of apoptosis in human DU145 cells assessed as necrotic cells at 1 uM after 48 hrs by annexin V FITC/PI dual staining assay (reference value: 0.31 %); type: functional
DU-145 [13] = assay: Cell cycle arrest in human DU145 cells assessed as G0/G1 phase at 0.5 uM after 48 hrs by propidium iodide based flow cytometry (reference value: 79.15 %); type: functional
DU-145 [14] = assay: Induction of apoptosis in human DU145 cells assessed as late apoptotic cells at 0.5 uM after 48 hrs by annexin V FITC/PI dual staining assay (reference value: 2.47 %); type: functional
DU-145 [15] = assay: Cell cycle arrest in human DU145 cells assessed as S phase at 0.5 uM after 48 hrs by propidium iodide based flow cytometry (reference value: 1.65 %); type: functional
DU-145 [16] = assay: Induction of apoptosis in human DU145 cells assessed as up regulation of Bax at 0.5 uM after 48 hrs by Western blot analysis relative to control; type: functional, cell-based
DU-145 [17] = assay: Induction of apoptosis in human DU145 cells assessed as down regulation of Bcl2 at 0.5 uM after 48 hrs by Western blot analysis relative to control; type: functional, cell-based
Tubulin = assay: Inhibition of tubulin (unknown origin) polymerization by fluorescence assay; type: protein-complex assay, Homo sapiens
DU-145 [18] = assay: Induction of apoptosis in human DU145 cells assessed as viable cells at 0.5 uM after 48 hrs by annexin V FITC/PI dual staining assay (reference value: 96.45 %); type: functional; details: DU-145, 48 h, read-out: Activity
DU-145 [19] = assay: Induction of apoptosis in human DU145 cells assessed as early apoptotic cells at 0.5 uM after 48 hrs by annexin V FITC/PI dual staining assay (reference value: 0.77 %); type: functional
DU-145 [20] = assay: Induction of apoptosis in human DU145 cells assessed as DNA fragmentation at 0.5 uM after 48 hrs by agarose gel electrophoresis; type: functional, cell-based
How it was run: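 DU-145 cells (1 × 10⁶) seeded, then treated 24 h later for 48 h. Lysate cleared, then digested with SDS/RNase A (2 h, 56 °C) and proteinase K (2 h, 37 °C). DNA precipitated with ammonium acetate and ice-cold ethanol, dissolved in TE. Laddering resolved on 2% agarose.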

DU-145 [21] = assay: Induction of apoptosis in human DU145 cells assessed as activation of caspase 3 at 0.5 to 1 uM after 48 hrs by fluorometric assay relative to control; type: functional
How it was run: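 DU-145 cells treated for 48 h. Fluorometric caspase-3 kit used: […] substrate added to cell lysate, 1 h at 37 °C. Fluorescence read at excitation 400 nm, emission 505 nm.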

DU-145 [22] = assay: Induction of apoptosis in human DU145 cells assessed as viable cells at 1 uM after 48 hrs by annexin V FITC/PI dual staining assay (reference value: 96.45 %); type: functional; details: DU-145, 48 h, read-out: Activity

Compound: O=C(/C=C/c1ccccc1)N1Cc2ccccc2[C@@H](OCc2ccccc2)[C@@H]1CO
- pIC50 (MCF7): 4.40
- pIC50 (HeLa): 4.56
- pIC50 (A549): 4.60
- pIC50 (DU-145 [1]): 4.89
- pIC50 (HepG2): 4.68

Compound: Cc1ccc(S(=O)(=O)NCC(=O)N2Cc3ccccc3[C@@H](OCc3ccccc3)[C@@H]2CO)cc1
- pIC50 (MCF7): 4.94
- pIC50 (HeLa): 4.82
- pIC50 (A549): 5.22
- pIC50 (DU-145 [1]): 5.42
- pIC50 (HepG2): 5.30

Compound: COC(=O)Nc1nc2cc(C(=O)c3cccs3)ccc2[nH]1 [NOCODAZOLE]
- Activity (DU-145 [2]): 43.4%
- Activity (DU-145 [3]): 4.52%
- Activity (DU-145 [4]): Active
- Activity (DU-145 [5]): 0.86%
- Activity (DU-145 [6]): 48.19%

Compound: COc1cccc(/C=C/C(=O)N2Cc3ccccc3[C@@H](OCc3ccccc3)[C@@H]2CO)c1OC
- pIC50 (MCF7): 4.26
- pIC50 (HeLa): 4.48
- pIC50 (A549): 4.40
- pIC50 (DU-145 [1]): 4.52
- pIC50 (HepG2): 4.51

Compound: O=C(/C=C/c1ccc([N+](=O)[O-])cc1)N1Cc2ccccc2[C@@H](OCc2ccccc2)[C@@H]1CO
- pIC50 (MCF7): 4.61
- pIC50 (HeLa): 4.57
- pIC50 (A549): 5.25
- pIC50 (DU-145 [1]): 5.39
- pIC50 (HepG2): 5.27

Compound: Cc1ccc(S(=O)(=O)N[C@H](C(=O)N2Cc3ccccc3[C@@H](OCc3ccccc3)[C@@H]2CO)C(C)C)cc1
- pIC50 (MCF7): 4.22
- pIC50 (HeLa): 4.03
- pIC50 (A549): 4.10
- pIC50 (DU-145 [1]): 4.50
- pIC50 (HepG2): 4.49

Compound: CC#CC(=O)N1Cc2ccccc2[C@@H](OCc2ccccc2)[C@@H]1CO
- pIC50 (MCF7): 4.73
- pIC50 (HeLa): 4.94
- pIC50 (A549): 5.03
- pIC50 (DU-145 [1]): 5.21
- pIC50 (HepG2): 5.10

Compound: COc1cccc2c1C(=O)c1c(O)c3c(c(O)c1C2=O)C[C@@](O)(C(=O)CO)C[C@@H]3O[C@H]1C[C@H](N)[C@H](O)[C@H](C)O1 [DOXORUBICIN]
- pIC50 (HeLa): 5.64
- pIC50 (DU-145 [1]): 5.89

Compound: Cc1ccc(S(=O)(=O)N2C[C@H]3[C@H](OCc4ccccc4)c4ccccc4CN3C(=O)[C@@H]2C)cc1
- Activity (DU-145 [7]): 16.96%
- pIC50 (MCF7): 5.26
- Activity (DU-145 [8]): 21.14%
- pIC50 (HeLa): 5.14
- Activity (DU-145 [2]): 40.27%
- Activity (DU-145 [9]): 0.82%
- Activity (DU-145 [10]): 8.25%
- pIC50 (A549): 5.61
- Activity (DU-145 [11]): 4.94%
- Activity (DU-145 [3]): 6.74%
- Activity (DU-145 [12]): 4.7%
- Activity (DU-145 [4]): Active
- Activity (DU-145 [13]): 68.53%
- Activity (DU-145 [14]): 4.45%
- pIC50 (DU-145 [1]): 5.91
- Activity (DU-145 [15]): 2.8%
- Activity (DU-145 [16]): Active
- Activity (DU-145 [17]): Active
- pIC50 (Tubulin): 5.45
- viability at 0.5 µM (DU-145 [18]): 92.8%
- Activity (DU-145 [19]): 1.88%
- Activity (DU-145 [20]): Active
- fold change (FC) (DU-145 [21]): 3
- Activity (DU-145 [5]): 1.83%
- Activity (DU-145 [6]): 46.67%
- pIC50 (HepG2): 5.77
- viability at 1 µM (DU-145 [22]): 69.2%
